The target of experiment [1] is T1, 5-hydroxytryptamine receptor 1A (Rattus norvegicus, UniProt P19327).
T1 sequence (P19327 whole entry): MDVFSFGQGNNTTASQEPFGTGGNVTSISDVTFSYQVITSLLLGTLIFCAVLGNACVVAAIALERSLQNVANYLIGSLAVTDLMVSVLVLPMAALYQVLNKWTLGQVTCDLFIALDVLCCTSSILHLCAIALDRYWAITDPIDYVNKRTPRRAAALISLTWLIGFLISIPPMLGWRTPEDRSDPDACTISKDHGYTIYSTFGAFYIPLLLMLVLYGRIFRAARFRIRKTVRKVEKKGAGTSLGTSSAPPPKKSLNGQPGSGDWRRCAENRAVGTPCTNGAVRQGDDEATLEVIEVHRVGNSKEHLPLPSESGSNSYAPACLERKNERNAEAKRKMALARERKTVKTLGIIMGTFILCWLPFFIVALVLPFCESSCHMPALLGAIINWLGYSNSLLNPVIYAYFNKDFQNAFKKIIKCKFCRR
Briefly: Inhibition of 8-OH DPAT bindign to rat hydroxytryptamine 1A receptor in hippocampal membranes.

A further experiment concerns the target D(2) dopamine receptor (Rattus norvegicus, UniProt P61169). Briefly: Displacement of [3H]spiperone from dopamine D2 receptor of rat striatal membranes. Type of experiment: cell membranes, Membrane. The gist of the method: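 Rat striatal membranes (0.3–1.0 mg protein/mL) were incubated with 0.1 nM [3H]spiperone in Tris-HCl buffer (pH 7.1) containing 120 mmol/L NaCl, 5 mmol/L KCl, 1 mmol/L CaCl2, 1 mmol/L MgCl2 and 0.1% ascorbic acid, at 37 °C for 15 min. Bound ligand was separated by filtration with three ice-cold washes. Nonspecific binding was defined with 1 mmol/L (+)-butaclamol. IC50 (50% inhibition of binding) came from 5–10 concentrations, each in triplicate.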
Background: In a radioligand displacement assay an active substance lowers the binding of a labelled ligand.

Sequence of D(2) dopamine receptor (P61169 whole entry): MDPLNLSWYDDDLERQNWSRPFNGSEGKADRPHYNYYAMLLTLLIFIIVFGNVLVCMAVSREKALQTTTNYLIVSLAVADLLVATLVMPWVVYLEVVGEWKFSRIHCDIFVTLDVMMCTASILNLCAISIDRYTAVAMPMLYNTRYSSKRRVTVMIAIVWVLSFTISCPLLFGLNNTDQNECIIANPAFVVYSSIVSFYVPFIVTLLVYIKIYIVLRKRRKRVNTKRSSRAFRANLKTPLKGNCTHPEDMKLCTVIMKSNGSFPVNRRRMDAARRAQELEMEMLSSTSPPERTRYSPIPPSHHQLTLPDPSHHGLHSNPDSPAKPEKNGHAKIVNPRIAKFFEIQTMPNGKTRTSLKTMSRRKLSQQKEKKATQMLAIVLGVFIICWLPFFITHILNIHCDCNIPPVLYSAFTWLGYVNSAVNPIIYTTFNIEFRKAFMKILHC

The compound `COc1ccc2[nH]cc(CCCCN3CCN(c4ccc(O[Si](C)(C)C(C)(C)C)cc4)CC3)c2c1` yielded an IC50 in experiment [1] of 70 nM.

For the compound `CCOCCOCCOc1cccc(N2CCN(CCCCc3c[nH]c4ccc(C(N)=O)cc34)CC2)c1C#N`, the half-inhibitory concentration (IC50) on D(2) dopamine receptor was found to be 28 nM; in experiment [1], 0.9 nM.

Take `CCCCCOc1ccc2[nH]cc(CCCCN3CCN(c4ccc(OC)cc4)CC3)c2c1`: the IC50 on D(2) dopamine receptor is greater than 100 nM; in experiment [1], 200 nM.

In the case of `Oc1ccc2[nH]cc(CCCCN3CC=C(c4ccccc4)CC3)c2c1` [ROXINDOLE], the values for the IC50 (on D(2) dopamine receptor; in experiment [1]) were 5.6 nM and 0.8 nM, respectively. The matching figures for `Oc1ccc2[nH]cc(CCCCN3CCC(c4ccccc4)CC3)c2c1`: 80 nM and 1 nM. Regarding `COc1ccc(C2=CCN(CCCCc3c[nH]c4ccc(OC)cc34)CC2)cc1`, the IC50 is greater than 100 nM on D(2) dopamine receptor and 0.6 nM in experiment [1]. As to `COc1ccc2[nH]cc(CCCCN3CCN(c4ccc5c(c4)CCO5)CC3)c2c1`, the IC50 at D(2) dopamine receptor is greater than 100 nM; in experiment [1], 0.4 nM.

As for `COc1ccc(N2CCN(CCCCc3c[nH]c4ccc(C(N)=O)cc34)CC2)c(OC)c1`, the IC50 came out at 100 nM at D(2) dopamine receptor and 0.07 nM in experiment [1]. As to `COc1ccc2[nH]cc(CCCCN3CCN(c4ccc(OC(=O)C(C)(C)C)cc4)CC3)c2c1`, the midpoint of inhibition in experiment [1], the IC50, lay at 24 nM. Regarding `COc1c(Cl)cc(N2CCN(CCCCc3c[nH]c4ccc(C(N)=O)cc34)CC2)cc1Cl`, the IC50 on D(2) dopamine receptor is greater than 100 nM; in experiment [1], 0.7 nM. Consider `COCCOc1ccc(N2CCN(CCCCc3c[nH]c4ccc(OC)cc34)CC2)cc1`, for which 2 nM corresponded to half-maximal inhibition in experiment [1] (IC50).

`COc1ccc(N2CCN(CCCCc3c[nH]c4ccc(OC(C)=O)cc34)CC2)cc1`: the results for the IC50 (on D(2) dopamine receptor; in experiment [1]) were greater than 100 nM and 0.5 nM, respectively. On the same counts, the results for `COC(=O)c1ccc2[nH]cc(CCCCN3CCN(c4ccc(OC)cc4)CC3)c2c1` are greater than 100 nM and 8 nM. The matching figures for `COc1ccc2[nH]cc(CCCCN3CCN(c4ccccc4)CC3)c2c1`: 32 nM and 20 nM. On the same counts, the results for `NC(=O)c1ccc2[nH]cc(CCCCN3CCN(c4ccc5c(c4)CCO5)CC3)c2c1` are greater than 100 nM and 0.5 nM.

Consider `COc1ccc2[nH]cc(CCCCN3CCN(c4ccc(OC)c(OC)c4)CC3)c2c1`, for which the IC50 at D(2) dopamine receptor was determined as 100 nM; in experiment [1] it was 10 nM. The matching figures for `NC(=O)c1ccc2[nH]cc(CCCCN3CCN(c4ccc(O)cc4)CC3)c2c1`: 156 nM and 0.2 nM. Turning to `CCOc1ccc2[nH]cc(CCCCN3CCN(c4ccc(OC)cc4)CC3)c2c1`, the values for the IC50 (on D(2) dopamine receptor; in experiment [1]) were 300 nM and 2 nM, respectively. For `Oc1ccc2[nH]cc(CCCCN3CCN(c4ccccc4)CC3)c2c1`, the IC50 at D(2) dopamine receptor amounted to 4.2 nM; in experiment [1], 0.8 nM. The matching figures for `COc1ccc2[nH]cc(CCCCN3CCN(c4ccc(OCc5ccccc5)cc4)CC3)c2c1`: 220 nM and 30 nM. On the same counts, the results for `COc1ccc2[nH]cc(CCCCN3CCN(c4ccc(O)cc4)CC3)c2c1` are 53 nM and 2 nM. On the same counts, the results for `CCOc1ccc(N2CCN(CCCCc3c[nH]c4ccc(OC)cc34)CC2)cc1` are greater than 100 nM and 0.8 nM.

In the case of `CC(=O)Nc1ccc(N2CCN(CCCCc3c[nH]c4ccc(C(N)=O)cc34)CC2)cc1`, the IC50 on D(2) dopamine receptor was greater than 100 nM; in experiment [1], 0.1 nM.

For `COc1ccc(N2CCN(CCCCc3c[nH]c4ccc(OCc5ccccc5)cc34)CC2)cc1`, the IC50 on D(2) dopamine receptor is greater than 100 nM; in experiment [1], 34 nM. On the same counts, the results for `COc1ccc2[nH]cc(CCCCN3CCN(c4ccc(NC(C)=O)cc4)CC3)c2c1` are greater than 100 nM and 3 nM. With `COc1ccc(N2CCN(CCCCc3c[nH]c4ccc(OC5CCCC5)cc34)CC2)cc1`, the values for the IC50 (on D(2) dopamine receptor; in experiment [1]) were greater than 100 nM and 90 nM, respectively. On to `NC(=O)c1ccc2[nH]cc(CCCCN3CCC(c4ccccc4)CC3)c2c1`, for which the results for the IC50 (on D(2) dopamine receptor; in experiment [1]) were 17 nM and 0.1 nM, respectively. With `NC(=O)c1ccc2[nH]cc(CCCCN3CCN(c4ccccc4)CC3)c2c1`, the IC50 is 7 nM at D(2) dopamine receptor and 0.1 nM in experiment [1]. Turning to `N#Cc1ccccc1N1CCN(CCCCc2c[nH]c3ccc(C(N)=O)cc23)CC1`, the IC50 at D(2) dopamine receptor was determined as 6.2 nM; in experiment [1] it was 0.2 nM.

`O=C(O)c1ccc2[nH]cc(CCCCN3CCC(c4ccccc4)CC3)c2c1`: the IC50 on D(2) dopamine receptor is 1000 nM; in experiment [1], 100 nM. On to `N#Cc1c(F)cccc1N1CCN(CCCCc2c[nH]c3ccc(C(N)=O)cc23)CC1`, for which the IC50 is 5 nM on D(2) dopamine receptor and 0.01 nM in experiment [1].

Consider `NC(=O)c1ccc2[nH]cc(CCCCN3CCN(c4ccc5c(c4)OCCO5)CC3)c2c1`, for which the IC50 is 40 nM at D(2) dopamine receptor and 0.2 nM in experiment [1].

Consider `COC(=O)c1ccc2[nH]cc(CCCCN3CCN(c4ccccc4)CC3)c2c1`, for which the results for the IC50 (on D(2) dopamine receptor; in experiment [1]) were 31 nM and 40 nM, respectively.

In the case of `COc1ccc2[nH]cc(CCCCN3CCN(c4ccc5c(c4)OCCO5)CC3)c2c1`, the values for the IC50 (on D(2) dopamine receptor; in experiment [1]) were 120 nM and 0.5 nM, respectively.

Turning to `COc1ccc2[nH]cc(CCCCN3CC=C(c4ccc5c(c4)OCO5)CC3)c2c1`, the IC50 on D(2) dopamine receptor is greater than 100 nM; in experiment [1], 0.4 nM.

As for `O=C(O)c1ccc2[nH]cc(CCCCN3CCN(c4ccccc4)CC3)c2c1`, the values for the concentration for half-maximal inhibition (IC50) (at D(2) dopamine receptor; in experiment [1]) were greater than 100 nM and 40 nM, respectively.

For the compound `COc1ccccc1N1CCN(CCCCc2c[nH]c3ccc(C(N)=O)cc23)CC1`, the results for the half-inhibitory concentration (IC50) (at D(2) dopamine receptor; in experiment [1]) were 1.2 nM and 0.1 nM, respectively.

For the compound `COc1ccc2[nH]cc(CCCCN3CC=C(c4ccc(O)cc4)CC3)c2c1`, the IC50 on D(2) dopamine receptor is roughly 100 nM; in experiment [1] it was 0.4 nM.

`NC(=O)c1ccc2[nH]cc(CCCCN3CCN(c4ccccc4C(N)=O)CC3)c2c1`: the IC50 turned out to be 97 nM at D(2) dopamine receptor and 0.3 nM in experiment [1]. The matching figures for `COc1ccc2[nH]cc(CCCCN3CCN(c4ccc5c(c4)OCO5)CC3)c2c1`: 100 nM and 4 nM. For the compound `COc1ccc2[nH]cc(CCCCN3CCN(c4cc(C)c(OC)c(C)c4)CC3)c2c1`, the IC50 on D(2) dopamine receptor is greater than 100 nM; in experiment [1], 60 nM. The matching figures for `COc1ccc2[nH]cc(CCCCN3CCN(c4cc(OC)c(OC)c(OC)c4)CC3)c2c1`: greater than 100 nM and 333 nM. The compound `COc1ccc2[nH]cc(CCCCN3CC=C(c4ccccc4)CC3)c2c1` showed an IC50 in experiment [1] of 20 nM. For the compound `COc1ccc2[nH]cc(CCCCN3CCN(c4ccc(OC(C)=O)cc4)CC3)c2c1`, the IC50 was greater than 100 nM at D(2) dopamine receptor and 1 nM in experiment [1]. On the same counts, the results for `COC(=O)c1ccc2[nH]cc(CCCCN3CCC(c4ccccc4)CC3)c2c1` are 113 nM and 20 nM. With `COc1ccc2[nH]cc(CCCCN3CCN(c4ccc5c(c4)CCCO5)CC3)c2c1`, the IC50 at D(2) dopamine receptor was greater than 100 nM; in experiment [1], 2 nM.

By IC50 is commonly meant the concentration that inhibits the measured activity by half.

The values are drawn from ChEMBL document CHEMBL1138746, “Indolebutylamines as selective 5-HT(1A) agonists” (J Med Chem, 2004).
